Consider 16 molecules from ChEMBL document CHEMBL1125423, “Potent and systemically active aminopeptidase N inhibitors designed from active-site investigation” (J Med Chem, 1992).

Experiment [1] addresses T1, Aminopeptidase N (Sus scrofa, UniProt P15145).
T1 sequence (P15145 whole entry): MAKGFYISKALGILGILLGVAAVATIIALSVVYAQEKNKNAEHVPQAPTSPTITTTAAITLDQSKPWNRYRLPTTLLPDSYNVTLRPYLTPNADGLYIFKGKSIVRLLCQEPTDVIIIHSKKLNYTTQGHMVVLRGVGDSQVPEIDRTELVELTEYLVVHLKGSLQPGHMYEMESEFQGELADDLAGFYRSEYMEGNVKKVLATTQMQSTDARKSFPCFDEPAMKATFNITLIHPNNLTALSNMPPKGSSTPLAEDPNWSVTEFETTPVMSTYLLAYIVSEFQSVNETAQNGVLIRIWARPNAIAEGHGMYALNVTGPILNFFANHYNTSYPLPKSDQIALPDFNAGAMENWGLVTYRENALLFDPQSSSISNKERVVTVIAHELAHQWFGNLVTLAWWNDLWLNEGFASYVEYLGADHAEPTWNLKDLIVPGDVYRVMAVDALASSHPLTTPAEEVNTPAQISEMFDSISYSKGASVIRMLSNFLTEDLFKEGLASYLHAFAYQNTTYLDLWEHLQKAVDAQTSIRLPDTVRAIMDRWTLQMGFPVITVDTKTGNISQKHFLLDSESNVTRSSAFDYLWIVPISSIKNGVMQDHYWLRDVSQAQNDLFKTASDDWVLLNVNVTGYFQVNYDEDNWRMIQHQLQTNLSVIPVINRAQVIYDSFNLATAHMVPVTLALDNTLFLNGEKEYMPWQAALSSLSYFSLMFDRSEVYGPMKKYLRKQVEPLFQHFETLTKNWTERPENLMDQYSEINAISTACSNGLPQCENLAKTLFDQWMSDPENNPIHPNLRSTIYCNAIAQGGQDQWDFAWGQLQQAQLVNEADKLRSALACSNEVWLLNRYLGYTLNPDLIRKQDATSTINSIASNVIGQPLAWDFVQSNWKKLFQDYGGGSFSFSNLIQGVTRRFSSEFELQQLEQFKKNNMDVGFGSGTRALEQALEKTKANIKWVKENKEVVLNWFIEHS
The experiment in a line: Inhibition of [3H]Leu-enkephalin binding to Aminopeptidase N from hog kidney. A digest of the protocol:
(§1)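 Hog kidney APN preincubated 15 min at 25 °C with rising inhibitor concentrations in 50 mM Tris-HCl pH 7.4; thiols supplied as disulfides reduced in situ with 100 equiv DTT. [3H]Tyr1-Leu5-enkephalin added at 10 nM final (Km 50 μM); reaction stopped after 15 min with HCl. Released [3H]Tyr separated on polystyrene beads; IC50 determined.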

The test system of experiment [2] is Mus musculus. The experiment in a line: Compound (20 mg/kg) was tested for antinociceptive responses induced in hot plate test in mice after an iv dose of acetorphan 10 mg/kg. The format is functional. A digest of the protocol:
(§2)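 Male Swiss mice (20–22 g); agents given iv under disulfide form together with acetorphan 10 mg/kg, in ethanol 10%/cremophor EL 10%/water 80% at 0.1 mL per 10 g; vehicle-injected controls. Jump latency read on hot plate at 55 ± 0.5 °C 15 min after injection, cut-off 240 s. % analgesia = (test − control latency)/(cut-off − control latency) × 100; ANOVA then Dunnett's t test.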
For orientation: Hot-plate and tail-flick tests time the reaction to a heat stimulus.

For experiment [3], the system named is Mus musculus. The experiment in a line: Compound (40 mg/kg) was tested for antinociceptive responses induced in hot plate test in mice after an iv dose of acetorphan 10 mg/kg. The format is functional. The method in brief:
as §2

Experiment [4] has as its system Mus musculus. In words: Compound( 5 mg/kg) was tested for antinociceptive responses induced in hot plate test in mice after an iv dose of acetorphan 10 mg/kg. The format is functional. The method in brief: as §2
Experiment [5] deals with Mus musculus. In words: Compound (10 mg/kg) was tested for antinociceptive responses induced in hot plate test in mice after an iv dose of acetorphan 10 mg/kg. It counts as functional. A digest of the protocol: as §2
Experiment [6] concerns the target T1, Aminopeptidase N. In words: Compound was tested for inhibitory potency against aminopeptidase N from hog kidney, using [3H]Leu-enkephalin as substrate. A digest of the protocol: as §1
In experiment [7] the test system is Mus musculus. The experiment in a line: Compound( 5 mg/kg) was tested for antinociceptive responses induced in hot plate test in mice(% analgesia) after an iv dose of acetorphan 10 mg/kg. The format is functional. A digest of the protocol:
(§3)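 Male Swiss mice (20–22 g) given compound as disulfide form iv, coadministered with acetorphan 10 mg/kg, in ethanol (10%)/cremophor EL (10%)/water (80%) vehicle, 0.1 mL per 10 g; controls got vehicle. Hot plate at 55 ± 0.5 °C 15 min later; jump latency recorded, cut-off 240 s. % analgesia = (test − control latency)/(cut-off − control latency) × 100; ANOVA then Dunnett's t test.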

For experiment [8], the system named is Mus musculus. The experiment in a line: Compound( 20 mg/kg) was tested for antinociceptive responses induced in hot plate test in mice after an iv dose of acetorphan 10 mg/kg. The format is functional. A digest of the protocol:
as §3

In experiment [9] the test system is Mus musculus. The experiment in a line: Compound( 10 mg/kg) was tested for antinociceptive responses induced in hot plate test in mice after an iv dose of acetorphan 10 mg/kg. The format is functional. The method in brief:
as §3

In general, IC50 refers to the concentration needed to halve the response being measured. Lower therefore signals greater potency in that assay. On to `CC(C)(C)SCC(N)CS` (centres undefined), for which the IC50 in [1] is 40 nM.

In turn, `CC(C)CC(N)CS` (centres undefined) showed an IC50 in experiment [1] of 22 nM. Moreover, the values for the Jump latency time in experiment [2] and in experiment [3] were 225.6 s and 240 s, respectively.

In experiment [1], `CNC(CS)CC(C)C` (centres undefined) gave a half-maximal inhibitory concentration (IC50) of 4000 nM.

`SCC(Cc1ccccc1)NCc1ccccc1` (centres undefined) showed an IC50 in experiment [1] of 160000 nM.

Consider `C[S+]([O-])CCC(N)CS` (centres undefined), for which the Jump latency time came to 216.9 s in [4], 236 s in experiment [5] and 240 s in experiment [2].

As to `CSCCC(N)CS` (centres undefined), the Jump latency time in [4] is 200.8 s; in [5], 225.4 s; in experiment [2] it was 240 s.

In turn, `NC(CS)Cc1ccc2ccccc2c1` (centres undefined) returned a half-inhibitory concentration (IC50) in experiment [1] of 130 nM. The Jump latency time is listed as 106.6 s in experiment [2] and 132.8 s in [3].

Molecule `NC(CS)CSCc1ccccc1` (centres undefined) displayed an IC50 in experiment [1] of 90 nM. Moreover, the Jump latency time in [2] stood at 232.2 s; in experiment [3], 233.6 s.

With `NC(CS)COCc1ccccc1` (centres undefined), the IC50 in experiment [1] worked out at 56 nM. The Jump latency time is reported as 166.5 s in [2] and 229.4 s in [3].

`NC(CSCc1ccccc1)Cc1ccccc1` (centres undefined) displayed a half-maximal inhibitory concentration (IC50) in [1] of 80000 nM.

As for `NC(CS)c1ccccc1` (centres undefined), the midpoint of inhibition in experiment [6], the IC50, lay at 25 nM.

For `NC(CS)Cc1ccc(O)cc1` (centres undefined), the half-maximal inhibitory concentration (IC50) in experiment [6] amounted to 45 nM. Moreover, the results for the Jump latency time in experiment [4], in [2] and in experiment [3] were 112.9 s, 119 s and 166.4 s, respectively.

Consider `NC(CS)CC1CCCCC1` (centres undefined), for which the half-inhibitory concentration (IC50) in [6] came to 45 nM.

In [1], `NC(Cc1ccccc1)CP(=O)(O)O` (centres undefined) showed an IC50 of 500000 nM.

The molecule `NC(CC(=O)O)Cc1ccccc1` (centres undefined) returned an IC50 in experiment [6] of 800000 nM.

As a reminder, the ED50 is the dose at which the effect has come halfway, by size or by number of responders. A high value points to weaker potency. As for `NC(CS)Cc1ccccc1` (centres undefined), the ED50 in experiment [7] was 12 mg/kg. In addition, the Jump latency time is 90 s in experiment [4], 204.2 s in [8] and 147.9 s in experiment [9].
